In the library only some 1.3% were active in any assay of this set; here they are far more common.
CASP6 VEID inh: human caspase-6 inhibitors, primary screen, biochemical, VEID-R110 fluorescence, single point, set 2. P55212. purified caspase-6, Z-VEID-R110 cleavage fluorescence. inhibition, % at 12.5 µM. hit rate 0.53% among 350,000;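 active means mean inhibition across replicates at least about 35%, with every replicate also reaching that limit, limit read from the data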;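 further: 0% = median of neutral control wells and 100% = no fluorescence left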
LEDGF integ inh: blockers of LEDGF/p75-dependent integrase strand transfer – biochemical, TR-FRET, high throughput, primary screen | TR-FRET IN-LEDGF/p75 DNA integration, Eu/Cy5 | hit rate 0.64% among 370,000 | HIV-1 integrase (with human LEDGF/p75) | inhibition, % at 3.7 µM;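 active means inhibition above the screen-wide mean plus 3 SD, cut at about 13% in these data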;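 further: signal is the Cy5 over europium emission ratio at 671 and 618 nm; 0% = plate median of compound wells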
UCH37 DUB inh: inhibitors of human UCH37 deubiquitinase, primary screen, biochemical, Ub-AMC cleavage, fluorescence. purified proteasome/UCH37. inhibition, % (concentration not given with the values). Ubiquitin carboxyl-terminal hydrolase isozyme L5 (Homo sapiens), Q9Y5K5. hit rate 0.33% among 330,000;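 active means mean inhibition over replicate wells above about 20%, limit read from the data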;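 further: 0% = compound-free wells with enzyme and 100% = wells lacking proteasome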
Target sequence (Q9Y5K5 whole entry, looked up): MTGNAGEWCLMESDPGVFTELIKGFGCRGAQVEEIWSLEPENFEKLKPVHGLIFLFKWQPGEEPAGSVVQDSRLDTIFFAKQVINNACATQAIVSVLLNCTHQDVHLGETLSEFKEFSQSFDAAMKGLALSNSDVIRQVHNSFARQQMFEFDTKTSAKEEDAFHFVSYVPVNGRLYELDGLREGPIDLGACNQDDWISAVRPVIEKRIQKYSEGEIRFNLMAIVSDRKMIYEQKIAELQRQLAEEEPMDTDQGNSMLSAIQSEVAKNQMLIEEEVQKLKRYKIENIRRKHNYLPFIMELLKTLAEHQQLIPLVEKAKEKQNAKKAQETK
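assay system = human UCH37 enzyme supplied as purified proteasome complex | amount = proteasome at 0.15 nM in the dispensed enzyme solution | schedule = 30 min compound-proteasome preincubation then 25 min substrate reaction, room temperature | measured by = fluorescence, ex 355 nm, em 460 nm | benchmarks = no-proteasome wells (full inhibition) and compound-free wells (no inhibition)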
TDP2 absorb: human TDP2 enzyme inhibitors, primary screen, biochemical, epi absorbance, recombinant enzyme. inhibition, % at 12.8 µM. Tyrosyl-DNA phosphodiesterase 2 (Homo sapiens), O95551. hit rate 0.34% among 370,000. AID 720702, 2013. T5PNP hydrolysis, p-nitrophenol absorbance 415 nm;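 active means inhibition above the mean of all tested compounds plus 3 SD, set per campaign, cut at about 25% in these data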;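 further: 0% = DMSO with enzyme and 100% = buffer with substrate but no TDP2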
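Assay system: Recombinant human TDP2 | Quantity: 120 nM TDP2 per well | Incubation: 2 h at 37 °C | Signal: Epi absorbance | Evaluation: Percent inhibition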
NSD2 HMT inh: NSD2 histone methyltransferase inhibitors, primary screen, biochemical, AlphaScreen, single concentration, set 2; Histone-lysine N-methyltransferase NSD2 (Homo sapiens), O96028; NSD2 peptide methylation, 120 min; hit rate 0.54% among 310,000; AID 743445, 2014; inhibition, % at 12.5 µM; in the data active means inhibition above about 50%
Numbers without * were called inactive; i = inactive; · = no result given; ! = a repeat was not active.

SMILES	CASP6 VEID inh	LEDGF integ inh	UCH37 DUB inh	TDP2 absorb	NSD2 HMT inh
COc1ccc(C(=O)ON=C(c2cccs2)C(C)(C)C)cc1	·	·	4	·	·
S=C(N=c1sccn1Cc1ccccc1)NC1CC1	·	·	5	·	·
CC(C)(C)c1ccc(C2C(C#N)=C(N)Oc3n[nH]c(-c4cccnc4)c32)cc1 (configuration not stated)	-1	0	2	36*	-20
N#Cc1ccc(OCC(=O)NN=C2CCc3ccccc32)cc1	·	·	-1	·	·
COC(=O)c1ccc(NCc2c(O)ccc(O)c2Br)cc1Cl	3	15*	·	-22	1
C=CCOc1ccc(C2NC(=S)NC3=C2CCc2ccccc23)cc1 (configuration not stated)	9	1	2	8	8
COc1ccc(/C=C2\SC(=S)N(NS(=O)(=O)c3ccc(C)cc3)C2=O)c(OC)c1	2	1	·	-9	45
O=C(O)Cc1sc(N/N=C\c2ccccc2)nc1-c1ccccc1	·	25*	·	10	·
O=C(CSc1ccsc1[N+](=O)[O-])NCc1ccco1	46*	1	5	-4	3
OC(c1ccc(F)cc1)c1ncc(-c2ccccc2F)[nH]1 (configuration not stated)	39*	0	·	4	1
Cc1cc(C)cc(N(CC(=O)NC2CCCCCC2)S(=O)(=O)c2c(C)[nH]c(=O)[nH]c2=O)c1	6	1	3	1	-2
CCc1ccc(NC(=S)N2CCC(NC(=O)C3CCCCC3)CC2)cc1	1	1	5	-3	2
COc1ccc(C(=O)Nc2c(F)c(F)c(F)c(F)c2F)cc1OC	3	-2	·	4	·
Cc1ccc(S(=O)(=O)N(CC(=O)NN=Cc2cccs2)c2cccc3cccnc23)cc1	·	·	2	·	·
COCCN1C(=O)N[C@@H](c2ccccc2)[C@@H](C(=O)OC)[C@H]1C	-1	-3	22*	6	·
O=c1ccc2[n+]([O-])c3ccc(O)cc3oc-2c1	88*	61*	7	9	102*
CCc1ccc([C@@H]2CC=C(C(=O)O)[C@H](c3ccc(C(C)(C)C)cc3)N2S(=O)(=O)c2ccc(C)cc2)cc1	45*	-1	13	0	·
O=C(O)CSc1c2c(nc3cc(C(=O)Nc4cccc(C(F)(F)F)c4)ccc13)CCC2	79*	7	6	-10	2
NS(=O)(=O)c1ccc(N=Nc2ccc(O)c3ncccc23)cc1	51*	-16	5	-19	5
CC1CCCCC1NC(=O)COC(=O)c1c2c(nc3ccccc13)/C(=C\c1ccco1)CC2 (configuration not stated)	3	27*	-26	-12	·
Cc1ccc(S(=O)(=O)Oc2ccc(/C=C3\C(=N)N4N=C(S(C)(=O)=O)SC4=NC3=O)cc2)cc1	59*	1	4	16	47
Nc1cc2nsnc2cc1Br	·	48*	·	92*	·
CNc1cccccc1=S	·	23*	11	9	3
O=C(O)c1cccc(-n2cccc2/C=C2\NC(=O)N(Cc3ccc(F)cc3)C2=O)c1	72*	2	10	5	28
CC(C)c1[nH]nc2c1C(C1C=CCCC1)C(C#N)=C(N)O2 (configuration not stated)	3	-7	3	-3	2
SMILES	CASP6 VEID inh	LEDGF integ inh	UCH37 DUB inh	TDP2 absorb	NSD2 HMT inh
Cc1csc(=O)n1CCC(=O)OCc1nnc(-c2ccc([N+](=O)[O-])cc2)o1	52*	2	2	16	-3
CN(C)C(=O)c1cccc(-c2cnc3c(NC=O)cc(-c4ccccc4Cl)cn23)c1	2	-1	·	-10	0
COC(=O)CN1C(=O)COc2ccc(S(=O)(=O)N3CCCC3)cc21	0	0	2	3	3
CCCOc1ccc(/C=C/c2[nH]c(=O)[nH]c(=O)c2[N+](=O)[O-])cc1OCC	0	-4	12	3	2
Cc1cccc(C(=O)Nc2cccc(C(=O)NN=Cc3ccncc3)c2)c1	·	·	6	·	·
Cc1ccc(Oc2ncccc2C=NOCc2ccc(Cl)cc2Cl)cc1	·	·	2	·	·
O=C(COc1ccc(Cl)cc1Cl)NN=Cc1cccnc1	·	·	3	·	·
N#C/C(=C/c1cccn1-c1cccc(C(=O)O)c1)c1ccc(Cl)cc1	84*	0	·	0	·
Oc1cccc(C=NCc2ccccc2)c1O	·	65*	1	10	·
